Screens: PubChem, several laboratories
This is a sample that favours compounds with a hit; in the whole collection about 1.3% have one here.
Tb hexokinase – T. brucei hexokinase 1 inhibition; recombinant TbHK1, G6PDH-coupled NADH A340; inhibition, % at 10 µM; actives 0.11% (n = 220,000);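 active = inhibition of 50% or more in the single-dose primary screen; inactive = inhibition below 50%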
PfGluPho inh – PfG6PD (Plasmodium falciparum) enzyme inhibition. PfGluPho enzyme, NADPH resazurin-diaphorase fluorescence. actives 0.78% (n = 350,000). inhibition, % at 20 µM;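 active = inhibition reaching at least a set limit at 20 µM in the primary screen, cut at about 59% in these data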;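 also: 0% = DMSO wells with substrate and 100% = DMSO wells lacking glucose-6-phosphate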
G6PDH CS – L. mesenteroides G6PDH inhibition counter-screen; Purified L. mesenteroides G6PDH, diaphorase/resazurin coupled fluorescence, 45 min; actives 0.12% (n = 200,000); inhibition, % at 5 µM; in the data active = inhibition above about 50%
HKDC1 inh – inhibitors of human hexokinase HKDC1. AID 493160. recombinant HKDC1, G6PDH/diaphorase resazurin coupled fluorescence. actives 0.16% (n = 340,000). inhibition, % at 20 µM. Q2TB90;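 active = inhibition above about 35% when tested at 20 µM, limit read from the data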;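 also: plate controls were DMSO wells with enzyme for no effect and DMSO wells lacking enzyme for full effect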
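Test system: Recombinant HKDC1 (HK5) hexokinase enzyme, produced in-house | Input: HKDC1 at 5 µg/mL | Buffer or medium: Tris pH 8.0 buffer with MgCl2, Tween-20, BSA, BME | Schedule: 90 min reaction incubation at room temperature, dark | Technique: Resazurin-to-resorufin fluorescence via G6PDH and diaphorase coupling, 525/613 nm | Controls: DMSO wells with and without enzyme mix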
Diaph inh CS – counter-screen for diaphorase-based assays: diaphorase inhibitors and chemical oxidizers; diaphorase resazurin-to-resorufin fluorescence, NADH, 16 min; bacterial (C. kluyveri) enzyme, not human; inhibition, % at 20 µM; actives 0.69% (n = 190,000); AID 1217;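 active = primary screen inhibition at 20 µM above a set limit, cut at about 50% in these data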;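 also: plate controls were DMSO with full reaction for no effect and wells lacking NADH for full effect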
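Assay system: diaphorase enzyme from Clostridium kluyveri. Quantity: enzyme working solution with 0.14 U/mL diaphorase. Schedule: reaction incubation of 16 min at room temperature. Technique: resorufin fluorescence, excitation 544 nm, emission 590 nm. Controls: No-NADH positive control and DMSO neutral control.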
Diaph act CS – counter-screen for diaphorase-based assays: diaphorase activators and chemical reducers; activation factor at 20 µM; actives 0.005% (n = 190,000); AID 1229; Diaphorase/resazurin coupled assay, resorufin fluorescence, 16 min; active compounds read high; 1 = vehicle wells, 0 = NADH-free wells;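 active = diaphorase activity raised at least twofold by the compound at 20 µM; inactive = activation factor below 2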
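Measured by – red resorufin fluorescence at 544/590 nm excitation/emission · Test system – Clostridium kluyveri diaphorase, purified enzyme · Incubation – reaction time 16 min, room temperature · Buffer or medium – 50 mM HEPES pH 7.4 with 4.542 mM MgCl2, 0.005% Tween 20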
PfGluPho conf – confirmation of Plasmodium falciparum G6PD inhibitors. inhibition, % at 20 µM. shares compounds with PfGluPho inh. recombinant PfGluPho, NADPH-diaphorase-resazurin fluorescence. actives 34% (n = 2,400);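 active = inhibition of at least 50% at 20 µM in any single replicate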;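 also: 0% = DMSO with substrate and 100% = DMSO lacking glucose-6-phosphate substrate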
Diaphorase 10uM – inhibits diaphorase or oxidizes, flagging false PfG6PD hits; shares compounds with PfGluPho inh; diaphorase-coupled resazurin reduction, fluorescence, NADPH 10 uM; inhibition, % at 20 µM; actives 39% (n = 820); AID 504862;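 active = average inhibition reaching 50% or more with the compound at 20 µM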;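 also: resorufin red fluorescence formed as diaphorase reduces resazurin using NADPH; 0% = DMSO with enzyme and 100% = DMSO without enzyme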
Diaph ctr 30uM – diaphorase inhibition or oxidation at 30 uM NADPH; shares compounds with PfGluPho inh; Diaphorase/resazurin coupled assay, resorufin fluorescence; inhibition, % at 20 µM; actives 29% (n = 820); AID 504863;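 active = inhibition averaging 50% or more, tested at 20 µM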;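 also: 0% = DMSO with enzyme and 100% = DMSO wells lacking diaphorase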
Starred values were filed as active, the others as inactive; . = no result given.

SMILES	Tb hexokinase	PfGluPho inh	G6PDH CS	HKDC1 inh	Diaph inh CS	Diaph act CS	PfGluPho conf	others
Cc1ccc(-c2nn(C)c(=O)c3ccccc23)cc1CNC(=O)/C=C/c1ccccc1	-8.3	76.9*	0.3	3.7	-7.3	1.1	76.0*	Diaphorase 10uM=59.0*;Diaph ctr 30uM=50.0
O=C(O)Cn1c(=O)c2c3c(sc2n(Cc2ccc(Cl)cc2Cl)c1=O)CCCC3	.	4.4	.	6.8	.	.	.
CCN1CCCC1CNC(=O)c1ccc2c(c1)NC(=O)/C(=C\c1ccccc1Cl)S2 (stereo not given)	.	118.0*	.	.	.	.	105.0*	Diaphorase 10uM=-12.6;Diaph ctr 30uM=-12.4
Cc1cc(Nc2ccc(Cl)cc2)nc(NCc2ccccc2)n1	7.6	60.5*	-7.8	-6.1	8.9	0.9	-26.8
Cc1cccc(C(=O)N[C@H](C(=O)Nc2ccc(C)c(S(=O)(=O)N3CCOCC3)c2)C(C)C)c1	.	16.8	.	-4.5	.	.	.
O=[N+]([O-])c1ccc(C=Nc2ccc(Cl)c([N+](=O)[O-])c2)s1	-11.5	.	29.1	.	4.5	1	.
Cc1nc(SCn2nnc3ccccc3c2=O)c2c(C)c(C)sc2n1	.	.	2.5	.	6.0	0.9	.
O=[N+]([O-])c1ccc(NN=Cc2cccc3ccccc23)nc1	.	26.6	.	-6.3	.	.	.
Cc1ccc(CNc2ccc(O)cc2)cc1	0.3	86.0*	-31.1	17.7	52.9*	0.5	63.9*	Diaphorase 10uM=20.2;Diaph ctr 30uM=21.7
Cc1ccc(C(=O)NC(C)c2ccc(-n3ccnc3)cc2)o1 (stereo not given)	.	0.9	.	-3.5	.	.	.
COc1ccc(-n2c(NN)nc3sc4c(c3c2=O)CCCC4)cc1	-7.7	91.7*	3.5	-1.4	11.1	0.9	28.9
Cc1ccc2nc(SC(C)C(=O)NC3CCCc4ccccc43)[nH]c2c1 (stereo not given)	-1.1	75.7*	-8.0	5.2	14.6	0.9	44.1
CCCCNC(=O)CSc1nc2ccc(C)cc2[nH]1	3.1	0.3	3.4	-4.2	7.2	0.9	.
Cc1ccc(Cc2c(-c3ccc(Cl)cc3)nc3ccc(Br)cn23)cc1	.	66.9*	.	.	.	.	-12.5
N#CC1=C2SCN(c3ccc(F)cc3)CN2C(=O)CC1c1cccc(F)c1 (stereo not given)	-15.6	68.8*	41.6	16.7	48.5	0.5	25.2
Cc1ccc(/C=C/C(=O)N2CCN(c3ncccn3)CC2)o1	-22.1	63.9*	-2.7	-8.2	16.0	0.8	47.7
CCOC(=O)c1c(CSc2ccccc2)n(C)c2cc(Br)c(OC)c(O)c12	.	6.9	.	-1.7	.	.	.
O=C1NN(c2ccccc2)C(=O)/C1=C/c1ccc(-c2ccc(Cl)c(C(=O)O)c2)o1	0.5	33.6	3.8	4.8	27.7	0.7	.
C#CCOCCOCCOCCNc1nc(N2CCN(C(=O)CCCCCCCCCCNC(=O)[C@H](CCCCN)n3cc(CCCC(=O)O)nn3)CC2)nc(N2CCN(C(=O)CCCCCCCCCCNC(=O)[C@@H]([C@H](C)O)n3cc(C)nn3)CC2)n1	.	8.8	.	0.1	.	.	.
C#CCOCCOCCOCCNc1nc(N2CCN(C(=O)CCCCCCCCCCNC(=O)[C@@H](CCC(=O)O)n3cc(CCCCCN)nn3)CC2)nc(N2CCN(C(=O)CCCCCCCCCCNC(=O)[C@H]([C@@H](C)CC)n3cc(CCCCCN)nn3)CC2)n1	.	7.7	.	-1.9	.	.	.
COC(=O)c1cc(S(=O)(=O)NCC(C)c2ccccc2)c[nH]1 (stereo not given)	.	-5.7	.	.	.	.	.
COc1cc(N2C(=O)C=CC2=O)ccc1N1C(=O)C=CC1=O	.	120.9*	.	1.6	.	.	105.3*	Diaphorase 10uM=-1.1;Diaph ctr 30uM=-17.5
Cn1c(CS/C(N)=N/N=C/c2ccccc2)c(Br)c(=O)n1-c1ccccc1	-6.1	63.6*	-5.2	-16.7	11.6	0.9	16.2
COCCSc1nnc(NC(=O)c2ccc3c(c2)OCO3)s1	-21.0	71.4*	2.7	-7.0	-5.6	1.1	34.4
Clc1ccc(COn2c(-c3ccc(Cl)cc3)nc3ccccc32)cc1	-1.2	30.8	0.5	-0.9	13.5	0.9	.
O=C(CSc1nc2ncc(Cl)cc2[nH]1)NCC(=O)Nc1ccc(F)c(F)c1F	-6.2	79.0*	.	-0.2	.	.	31.1
